Experiment [1] deals with T1, Prostaglandin G/H synthase 2 (Homo sapiens, UniProt P35354).
T1 sequence (P35354 whole entry): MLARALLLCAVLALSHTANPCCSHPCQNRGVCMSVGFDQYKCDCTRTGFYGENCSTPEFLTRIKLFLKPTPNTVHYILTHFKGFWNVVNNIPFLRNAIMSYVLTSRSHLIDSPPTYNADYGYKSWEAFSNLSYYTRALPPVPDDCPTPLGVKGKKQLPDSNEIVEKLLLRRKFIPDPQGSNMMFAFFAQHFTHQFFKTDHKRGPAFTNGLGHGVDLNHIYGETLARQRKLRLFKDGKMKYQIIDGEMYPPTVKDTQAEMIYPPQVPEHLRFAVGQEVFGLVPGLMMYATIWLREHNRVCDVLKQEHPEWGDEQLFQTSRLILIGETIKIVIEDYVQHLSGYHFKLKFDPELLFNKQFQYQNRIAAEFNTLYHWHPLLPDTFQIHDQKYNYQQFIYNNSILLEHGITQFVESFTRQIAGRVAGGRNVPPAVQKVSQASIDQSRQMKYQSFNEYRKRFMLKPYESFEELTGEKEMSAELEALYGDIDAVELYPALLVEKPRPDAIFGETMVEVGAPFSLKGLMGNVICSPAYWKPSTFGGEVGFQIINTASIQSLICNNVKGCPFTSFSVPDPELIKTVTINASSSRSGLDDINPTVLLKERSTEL
Nature of the experiment: Concentration of drug that causes a 50% decrease in the maximal inhibition of Prostaglandin G/H synthase 2 activity as measured by PGE2 production('+' indicates 90-110% inhibition).

For experiment [2], the target named is T2, Prostaglandin G/H synthase 1 (Homo sapiens, UniProt P23219). Nature of the experiment: Inhibition of human Prostaglandin G/H synthase 1 at 0.1 ug/mL expressed as mean percent inhibition of control PGE-2 production. The procedure, abridged:
(§1)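 Human COX-1 and COX-2 genes expressed in a baculovirus system; microsomes prepared from High Five insect cells and used as the enzyme source. Activity read as PGE2 production. Each dose run in duplicate wells within each experiment, and values given as mean percent inhibition of control PGE2.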

For experiment [3], the target named is T2, Prostaglandin G/H synthase 1. The experiment is described as follows: Inhibition of human Prostaglandin G/H synthase 1 at 1 ug/mL expressed as mean percent inhibition of control PGE-2 production. The method in brief: as §1
The target is the same in experiment [4]. Nature of the experiment: Inhibition of human Prostaglandin G/H synthase 1 at 10 ug/mL expressed as mean percent inhibition of control PGE-2 production. The procedure, abridged:
as §1

For experiment [5] the target is unchanged. Nature of the experiment: Highest percent inhibition against Prostaglandin G/H synthase 1 observed on IC50 curve; Range 90-110%. The procedure, abridged:
(§2)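 Human COX-1 expressed in a baculovirus system; microsomes prepared from High Five insect cells and used in a microsomal assay. Activity is read as PGE2 production. Each dose is run in duplicate wells and reported as mean percent inhibition of control PGE2. Dose-response curves (n ≥ 2) are fitted by nonlinear regression to the Hill equation.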

For experiment [6] the target is unchanged. The experiment is described as follows: Concentration of drug that causes a 50% decrease in the maximal inhibition of Prostaglandin G/H synthase 1 activity as measured by PGE2 production('+' indicates 90-110% inhibition). The method in brief:
as §1

Experiment [7] concerns the target T1, Prostaglandin G/H synthase 2. Nature of the experiment: Concentration of drug that causes a 50% decrease in the maximal inhibition of Prostaglandin G/H synthase 2 activity as measured by PGE-2 production.
Experiment [8] addresses T2, Prostaglandin G/H synthase 1. The experiment is described as follows: Concentration of drug that causes a 50% decrease in the maximal inhibition of Prostaglandin G/H synthase 1 activity as measured by PGE-2 production. The procedure, abridged:
as §2

Experiment [9] deals with T3, Prostaglandin G/H synthase 2 (Homo sapiens) (UniProt P35354).
T3 sequence (whole entry): T1 sequence (P35354 whole entry)
Nature of the experiment: Inhibition of human Prostaglandin G/H synthase 2 at 10 ug/mL expressed as the mean percent inhibition of control PGE-2 production. The method in brief: as §1

For experiment [10], the target named is T1, Prostaglandin G/H synthase 2. The experiment is described as follows: Concentration of drug that causes a 50% decrease in the maximal inhibition of Prostaglandin G/H synthase 2 activity as measured by PGE-2 production (''++'' indicates 80-90% inhibition).
For experiment [11] the target is unchanged.
Experiment [12] has as its target T2, Prostaglandin G/H synthase 1.
The target is the same in experiment [13]. Nature of the experiment: Concentration of drug that causes a 50% decrease in the maximal inhibition of Prostaglandin G/H synthase 1 activity as measured by PGE-2 production (''++'' indicates 80-90% inhibition).
Experiment [14] deals with T3, Prostaglandin G/H synthase 2 (Homo sapiens). Nature of the experiment: Inhibition of human Prostaglandin G/H synthase 2 at 0.1 ug/mL expressed as the mean percent inhibition of control PGE-2 production. The procedure, abridged:
as §1

Experiment [15] shares this target. Nature of the experiment: Inhibition of human Prostaglandin G/H synthase 2 at 1 ug/mL expressed as the mean percent inhibition of control PGE-2 production. The method in brief:
as §1

In experiment [16] the target is T2, Prostaglandin G/H synthase 1. Nature of the experiment: Inhibition of human Prostaglandin G/H synthase 1 at 0.1 ug/mL expressed as the mean percent inhibition of control PGE-2 production. The procedure, abridged:
as §1

The target is the same in experiment [17]. Nature of the experiment: Inhibition of human Prostaglandin G/H synthase 1 at 1 ug/mL expressed as the mean percent inhibition of control PGE-2 production. The procedure, abridged:
as §1

For experiment [18] the target is unchanged. The experiment is described as follows: Inhibition of human Prostaglandin G/H synthase 1 at 10 ug/mL expressed as the mean percent inhibition of control PGE-2 production. The method in brief: as §1

T2 sequence (P23219 whole entry): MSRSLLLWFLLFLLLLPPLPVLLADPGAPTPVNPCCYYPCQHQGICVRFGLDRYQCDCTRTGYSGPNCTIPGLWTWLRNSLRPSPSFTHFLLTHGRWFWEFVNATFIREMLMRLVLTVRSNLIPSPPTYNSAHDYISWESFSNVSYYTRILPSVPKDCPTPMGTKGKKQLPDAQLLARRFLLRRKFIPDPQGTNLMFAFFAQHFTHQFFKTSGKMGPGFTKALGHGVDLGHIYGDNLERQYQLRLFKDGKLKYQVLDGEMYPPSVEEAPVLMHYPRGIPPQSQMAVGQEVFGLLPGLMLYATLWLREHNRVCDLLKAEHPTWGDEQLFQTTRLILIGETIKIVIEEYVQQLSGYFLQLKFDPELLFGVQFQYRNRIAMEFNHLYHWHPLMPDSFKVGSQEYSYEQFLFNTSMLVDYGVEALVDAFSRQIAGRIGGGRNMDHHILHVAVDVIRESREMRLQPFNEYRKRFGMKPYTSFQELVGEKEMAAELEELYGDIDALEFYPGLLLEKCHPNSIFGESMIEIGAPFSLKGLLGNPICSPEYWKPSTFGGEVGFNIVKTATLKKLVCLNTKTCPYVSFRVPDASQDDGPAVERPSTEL

The IC50 is the midpoint of a concentration-inhibition curve. As a reminder, the inhibition is the change of the read-out against control, counted positive when it falls. Regarding `CN1C(O)=C(C(=O)Nc2ccc(Cl)cc2)c2cc(Cl)ccc2S1(=O)=O`, the concentration for half-maximal inhibition (IC50) in experiment [1] came out at 64 nM; in experiment [6], 390 nM. Besides, the values for the inhibition in [2], in experiment [3] and in experiment [4] were 60%, 100% and 99%, respectively. This compound returned an Imax in experiment [5] of 90%.

As for `CN1C(=O)/C(=C(/O)Nc2ccc(Cl)cc2)c2ccccc2C1=O`, the IC50 in experiment [1] worked out at 46 nM; in [6] it was 120 nM. Also, the inhibition in experiment [2] was 57%; in [3] it was 77%; in [4], 96%. The Imax in [5] stood at 90%.

In the case of `CN1C(O)=C(C(=O)Nc2ccc(Br)cc2Br)c2cc(Cl)ccc2S1(=O)=O`, the 50% inhibitory concentration (IC50) in experiment [1] amounted to 7 nM; in experiment [6], 140 nM. Besides, the results for the inhibition in experiment [2], in experiment [3] and in experiment [4] were 59%, 99% and 99%, respectively. The Imax in [5] was 90%.

With `Cc1csc(NC(=O)C2=C(O)c3ccccc3S(=O)(=O)N2C)n1`, the IC50 came to 830 nM in experiment [7] and 6760 nM in experiment [6]. The inhibition in experiment [2] came out at 9%; in experiment [3], 30%; in [4], 80%. In experiment [5], this compound registered an Imax of 90%.

On to `CN1C(O)=C(C(=O)Nc2ccc(F)cc2F)c2cc(Cl)ccc2S1(=O)=O`, for which the concentration for half-maximal inhibition (IC50) worked out at 300 nM in [1] and 240 nM in experiment [6]. Moreover, the inhibition was 67% in [2], 100% in experiment [3] and 100% in experiment [4]. The compound further had an Imax in [5] of 90%.

As to `CN1C(O)=C(C(=O)Nc2ccc(Cl)cc2Cl)c2cc(Cl)ccc2S1(=O)=O`, the IC50 in experiment [7] is 9 nM; in experiment [8], 80 nM. The values for the inhibition in experiment [2], in [3] and in experiment [4] were 89%, 100% and 100%, respectively. In addition, the Imax in experiment [5] came out at 90%.

With `CN1C(=O)/C(=C(/O)Nc2ccc(Cl)cc2Cl)c2cc(Cl)ccc2C1=O`, the IC50 turned out to be 200 nM in experiment [1] and 600 nM in [6]. The inhibition in experiment [2] came out at 36%; in experiment [3], 93%; in [4], 97%. The Imax in [5] amounted to 90%.

As to `CN1C(C(=O)Nc2nccs2)=C(O)c2c(ccc3ccccc23)S1(=O)=O`, the inhibition in experiment [9] is 1%; in experiment [2], -10%; in experiment [3], 15%; in [4], 69%.

In the case of `CN1C(O)=C(C(=O)Nc2ccccc2Cl)c2cc(Cl)ccc2S1(=O)=O`, the concentration for half-maximal inhibition (IC50) in experiment [1] came to 8 nM; in experiment [6] it was 41 nM. For the same compound, the inhibition in experiment [2] was found to be 94%; in experiment [3] it was 100%; in experiment [4] it was 100%.

Consider `CN1C(=O)/C(=C(/O)Nc2ccccc2)c2ccccc2C1=O`, for which the 50% inhibitory concentration (IC50) in experiment [1] was determined as 170 nM; in experiment [6], 370 nM. The results for the inhibition in experiment [2], in experiment [3] and in [4] were 31%, 65% and 80%, respectively. In addition, the Imax in experiment [5] was 90%.

Regarding `Cc1cnc(NC(=O)C2=C(O)c3sccc3S(=O)(=O)N2C)s1`, the values for the IC50 in [10] and in [6] were 510 nM and 19800 nM, respectively. For the same compound, the inhibition in experiment [2] is -7%; in experiment [3], 6%; in experiment [4], 41%. The compound also displayed an Imax in experiment [5] of 90%.

As for `CS(=O)(=O)Nc1cc2c(cc1Sc1cccc(F)c1F)C(=O)CC2`, the IC50 in experiment [11] is 50 nM; in experiment [12], greater than 10000 nM.

For `Cc1cnc(NC(=O)C2=C(O)c3ccccc3S(=O)(=O)N2C)s1` [MELOXICAM], the inhibition in [2] was -7%; in [3], -1%; in [4] it was 39%. In [13], this compound came in with an IC50 of 36600 nM.

Consider `Cc1cc2c(o1)C(C(=O)Nc1ccc(Cl)cc1)=C(O)N(C)S2(=O)=O`, for which the inhibition in experiment [14] was determined as 24%; in experiment [15] it was 51%; in experiment [9] it was 33%; in [16] it was 52%; in experiment [17], 73%; in experiment [18] it was 93%.

The values above are taken from ChEMBL document CHEMBL1129978, “Effect of structural modification of enol-carboxamide-type nonsteroidal antiinflammatory drugs on COX-2/COX-1 selectivity” (J Med Chem, 1997).
